Results: ChEMBL document CHEMBL4339237, “Bulbiferates A and B: Antibacterial Acetamidohydroxybenzoates from a Marine Proteobacterium, Microbulbifer sp” (2019)
Values after ≈ are worked out from the molar mass of the structure shown. Active and inactive are the calls of the source. The calls are words filed in the database; no cut-off is given here.

Key:
Escherichia coli [1] = assay: Antibacterial activity against Escherichia coli ATCC 25922 incubated for 18 hrs by dilution antimicrobial susceptibility test; assay type: functional; conditions: ATCC 25922, 18 h
In short: (§1)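 Broth dilution susceptibility method for aerobic bacteria in 96-well plates. Compounds dissolved in DMSO and serially diluted to 10 concentrations (0.5–256 μg/mL). Geneticin served as positive control for E. coli and vancomycin for MSSA. Tested in duplicate, with eight untreated media controls per plate. Incubated 18 h at 33 °C. MIC taken as lowest concentration preventing visible growth.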

Escherichia coli [2] = assay: Antibacterial activity against Escherichia coli ATCC 25922 by agar diffusion assay; assay type: functional
Staphylococcus aureus [3] = assay: Antibacterial activity against methicillin-sensitive Staphylococcus aureus ATCC 25913 by agar diffusion assay; assay type: functional
Staphylococcus aureus [4] = assay: Antibacterial activity against methicillin-sensitive Staphylococcus aureus ATCC 25913 incubated for 18 hrs by dilution antimicrobial susceptibility test; assay type: functional; conditions: ATCC 25913, 18 h; in short: as §1
Staphylococcus aureus [5] = assay: Antibacterial activity against methicillin-resistant Staphylococcus aureus ATCC 33591 by agar diffusion assay; assay type: functional, organism-based

| Compound | MIC (Escherichia coli [1]) [µg/mL] | diameter of the inhibition zone (DIZ) (Escherichia coli [2]) | diameter of the inhibition zone (DIZ) (Staphylococcus aureus [3]) [mm] | MIC (Staphylococcus aureus [4]) [µg/mL] | Activity (Staphylococcus aureus [5]) |
| --- | --- | --- | --- | --- | --- |
| CN[C@@H]1[C@@H](O)[C@@H](O[C@@H]2[C@@H](O)[C@H](O[C@H]3O[C@H]([C@H](C)O)[C@@H](O)[C@H](O)[C@H]3N)[C@@H](N)C[C@H]2N)OC[C@]1(C)O | 0.25 (≈ 0.503 µM) |  |  |  |  |
| COC(=O)c1ccc(O)c(NC(C)=O)c1 | > 200 | inactive | 7 | > 200 |  |
| CCCCCCCCOC(=O)c1ccc(O)c(NC(C)=O)c1 | > 200 | inactive | 5 | > 200 |  |
| CCCCCCCCCCCCCCOC(=O)c1ccc(O)c(NC(C)=O)c1 | > 200 |  |  | > 200 |  |
| CCCCCCCCCCCOC(=O)c1ccc(O)c(NC(C)=O)c1 | > 200 | 5 mm | 5 | > 200 | inactive |
| CCCCCCCCCCOC(=O)c1ccc(O)c(NC(C)=O)c1 | > 200 | 6 mm | 10 | > 200 | inactive |
